# From ChEMBL document CHEMBL4002606, “Discovery of FZU-03,010 as a self-assembling anticancer amphiphile for acute myeloid leukemia” (Bioorg Med Chem Lett, 2017)
# Active and inactive are the calls of the source. The rule behind the calls is not given here.
# How the values were obtained:
# [1] = Induction of nanoparticle formation in DMSO/deionized water at 1.5 mg/ml
# [2] = system: HL-60; assay: Induction of apoptosis in human HL60 cells assessed as downregulation of Bcl2 expression up to 4 uM after 24 hrs by Western blot method; assay type: functional, cell-based
# How it was run: (§1)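 HL-60 cells treated at different concentrations; lysates probed with specific antibodies against procaspase-3, cleaved caspase-9, PARP, Bcl-2, phospho-P70S6K and phospho-Akt; actin used as loading control.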
# [3] = biological target: Serine/threonine-protein kinase mTOR (Homo sapiens) (UniProt P42345); assay: Inhibition of mTOR in human HL60 cells assessed as reduction in P70S6K phosphorylation at Thr389-residue up to 4 uM after 24 hrs by Western blot method; assay type: cell-based; how it was run: as §1
# [4] = system: HL-60; assay: Induction of apoptosis in human HL60 cells assessed as PARP cleavage up to 4 uM after 24 hrs by Western blot method; assay type: functional, cell-based; how it was run: as §1
# [5] = species: Homo sapiens; assay: Inhibition of PI3K in human HL60 cells assessed as reduction in Akt phosphorylation at Ser473-residue up to 4 uM after 24 hrs by Western blot method; assay type: cell-based; how it was run: as §1
# [6] = system: HL-60; assay: Induction of apoptosis in human HL60 cells assessed as caspase-9 cleavage after 24 hrs by Western blot method; assay type: functional, cell-based; how it was run: as §1
# [7] = system: HL-60; assay: Induction of apoptosis in human HL60 cells assessed as downregulation of procaspase-3 expression after 24 hrs by Western blot method; assay type: functional, cell-based; how it was run: as §1
# [8] = Induction of nanoparticle formation in DMSO/deionized water after 25 days by dynamic light scattering assay
# [9] = system: HL-60; assay: Growth inhibition of human HL60 cells at 10 uM after 48 hrs by MTT assay relative to control; assay type: functional; conditions: for inhibition of growth at 10 µM: HL-60, 48 h, read-out: GI
# [10] = system: HL-60; assay: Growth inhibition of human HL60 cells after 48 hrs by MTT assay; assay type: functional, cell-based; conditions: HL-60, 48 h
# How it was run: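 HL-60 human promyelocytic leukemia cells; proliferation inhibition of the cells measured and reported as IC50; values are mean ± SE of at least three independent experiments.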
# [11] = system: HL-60; assay: Growth inhibition of human HL60 cells at 40 uM after 48 hrs by MTT assay relative to control; assay type: functional; conditions: for inhibition of growth at 40 µM: HL-60, 48 h, read-out: GI
# [12] = system: HL-60; assay: Growth inhibition of human HL60 cells at 20 uM after 48 hrs by MTT assay relative to control; assay type: functional; conditions: for inhibition of growth at 20 µM: HL-60, 48 h, read-out: GI
# [13] = system: HL-60; assay: Growth inhibition of human HL60 cells at 1.25 uM after 48 hrs by MTT assay relative to control; assay type: functional; conditions: for inhibition of growth at 1.25 µM: HL-60, 48 h, read-out: GI
# [14] = system: HL-60; assay: Growth inhibition of human HL60 cells at 0.63 uM after 48 hrs by MTT assay relative to control; assay type: functional; conditions: for inhibition of growth at 0.63 µM: HL-60, 48 h, read-out: GI
# [15] = system: HL-60; assay: Growth inhibition of human HL60 cells at 5 uM after 48 hrs by MTT assay relative to control; assay type: functional; conditions: for inhibition of growth at 5 µM: HL-60, 48 h, read-out: GI
# [16] = system: HL-60; assay: Growth inhibition of human HL60 cells at 2.5 uM after 48 hrs by MTT assay relative to control; assay type: functional; conditions: for inhibition of growth at 2.5 µM: HL-60, 48 h, read-out: GI
# [17] = system: HL-60; assay: Induction of apoptosis in human HL60 cells assessed as early apoptotic cells at 80 uM after 24 hrs by Annexin V-PE/7AAD staining based flow cytometry (reference value: 4.42%); assay type: functional
# [18] = system: HL-60; assay: Induction of apoptosis in human HL60 cells assessed as late apoptotic cells at 80 uM after 24 hrs by Annexin V-PE/7AAD staining based flow cytometry (reference value: 3.64%); assay type: functional
# [19] = biological target: Serine/threonine-protein kinase mTOR (Homo sapiens) (UniProt P42345); assay: Inhibition of mTOR in human HL60 cells assessed as reduction in P70S6K phosphorylation at Thr389-residue up to 80 uM after 24 hrs by Western blot method; assay type: cell-based; how it was run: as §1
# [20] = system: HL-60; assay: Induction of apoptosis in human HL60 cells assessed as PARP cleavage up to 80 uM after 24 hrs by Western blot method; assay type: functional, cell-based; how it was run: as §1
# [21] = system: HL-60; assay: Induction of apoptosis in human HL60 cells assessed as downregulation of Bcl2 expression up to 80 uM after 24 hrs by Western blot method; assay type: functional, cell-based; how it was run: as §1
# [22] = species: Homo sapiens; assay: Inhibition of PI3K in human HL60 cells assessed as reduction in Akt phosphorylation at Ser473-residue up to 80 uM after 24 hrs by Western blot method; assay type: cell-based; how it was run: as §1
# [23] = system: HL-60; assay: Induction of apoptosis in human HL60 cells assessed as necrotic cells at 80 uM after 24 hrs by Annexin V-PE/7AAD staining based flow cytometry (reference value: 1.08%); assay type: functional
# [24] = system: HL-60; assay: Induction of apoptosis in human HL60 cells assessed as live cells at 80 uM after 24 hrs by Annexin V-PE/7AAD staining based flow cytometry (reference value: 90.9%); assay type: functional
# [25] = system: HL-60; assay: Induction of apoptosis in human HL60 cells assessed as early apoptotic cells at 10 uM after 24 hrs by Annexin V-PE/7AAD staining based flow cytometry (reference value: 4.42%); assay type: functional
# [26] = biological target: Serine/threonine-protein kinase mTOR (Homo sapiens) (UniProt P42345); assay: Inhibition of mTOR in human HL60 cells assessed as reduction in P70S6K phosphorylation at Thr389-residue up to 10 uM after 24 hrs by Western blot method; assay type: cell-based; how it was run: as §1
# [27] = system: HL-60; assay: Induction of apoptosis in human HL60 cells assessed as necrotic cells at 10 uM after 24 hrs by Annexin V-PE/7AAD staining based flow cytometry (reference value: 1.08%); assay type: functional
# [28] = system: HL-60; assay: Induction of apoptosis in human HL60 cells assessed as live cells at 10 uM after 24 hrs by Annexin V-PE/7AAD staining based flow cytometry (reference value: 90.9%); assay type: functional
# [29] = species: Homo sapiens; assay: Inhibition of PI3K in human HL60 cells assessed as reduction in Akt phosphorylation at Ser473-residue up to 10 uM after 24 hrs by Western blot method; assay type: cell-based; how it was run: as §1
# [30] = system: HL-60; assay: Induction of apoptosis in human HL60 cells assessed as PARP cleavage up to 10 uM after 24 hrs by Western blot method; assay type: functional, cell-based; how it was run: as §1
# [31] = system: HL-60; assay: Induction of apoptosis in human HL60 cells assessed as downregulation of Bcl2 expression up to 10 uM after 24 hrs by Western blot method; assay type: functional, cell-based; how it was run: as §1
# [32] = system: HL-60; assay: Induction of apoptosis in human HL60 cells assessed as late apoptotic cells at 10 uM after 24 hrs by Annexin V-PE/7AAD staining based flow cytometry (reference value: 3.64%); assay type: functional
# [33] = Aqueous solubility of the compound in water by HPLC method; assay type: physicochemical
SMILES,IC50 [10],inhibition of growth at 10 µM [9],inhibition of growth at 40 µM [11],inhibition of growth at 20 µM [12],inhibition of growth at 1.25 µM [13],inhibition of growth at 0.63 µM [14],inhibition of growth at 5 µM [15],inhibition of growth at 2.5 µM [16],growth inhibition (GI) [14],other results
C[C@H]1[C@H](C)CC[C@]2(C(=O)N3CCNCC3)CC[C@]3(C)C(=CC[C@@H]4[C@@]5(C)Cc6cn[nH]c6C(C)(C)[C@@H]5CC[C@]43C)[C@H]12,,,,,,,,,,Activity [1]: Active; Activity [2]: Active; inhibition [3]: Active; Activity [4]: Active; inhibition [5]: Active; Activity [6]: Dose-dependent effect; Activity [7]: Dose-dependent effect; Activity [8]: Active
COc1cccc2c1C(=O)c1c(O)c3c(c(O)c1C2=O)C[C@@](O)(C(=O)CO)C[C@@H]3O[C@H]1C[C@H](N)[C@H](O)[C@H](C)O1 [DOXORUBICIN],< 0.63 µM,> 99%,> 99%,> 99%,82.5%,80.8%,95.4%,85.6%,,
C[C@H]1[C@H](C)CC[C@]2(C(=O)O)CC[C@]3(C)C(=CC[C@@H]4[C@@]5(C)CC[C@H](O)C(C)(C)[C@@H]5CC[C@]43C)[C@H]12 [URSOLIC ACID],> 40 µM,,,,,,,,inactive,growth inhibition (GI) [9]: inactive; Activity [17]: 13.3%; Activity [18]: 2.43%; growth inhibition (GI) [11]: inactive; growth inhibition (GI) [12]: inactive; inhibition [19]: Active; Activity [20]: Active; Activity [21]: inactive; growth inhibition (GI) [13]: inactive; inhibition [22]: Active; Activity [6]: Dose-dependent effect; Activity [23]: 0.835%; Activity [7]: Dose-dependent effect; Activity [24]: 83.4%; growth inhibition (GI) [15]: inactive; growth inhibition (GI) [16]: inactive
C[C@H]1[C@H](C)CC[C@]2(C(=O)O)CC[C@]3(C)C(=CC[C@@H]4[C@@]5(C)Cc6sc(N)nc6C(C)(C)[C@@H]5CC[C@]43C)[C@H]12,40 µM,,59.2%,12.9%,,,,,inactive,growth inhibition (GI) [9]: inactive; growth inhibition (GI) [13]: inactive; growth inhibition (GI) [15]: inactive; growth inhibition (GI) [16]: inactive
C[C@H]1[C@H](C)CC[C@]2(C(=O)O)CC[C@]3(C)C(=CC[C@@H]4[C@@]5(C)CCC(=O)C(C)(C)[C@@H]5CC[C@]43C)[C@H]12 [URSONIC ACID],> 40 µM,,,,,,,,inactive,growth inhibition (GI) [9]: inactive; growth inhibition (GI) [11]: inactive; growth inhibition (GI) [12]: inactive; growth inhibition (GI) [13]: inactive; growth inhibition (GI) [15]: inactive; growth inhibition (GI) [16]: inactive
CC(=O)NN/C=C1/C[C@]2(C)[C@H]3CC=C4[C@@H]5[C@@H](C)[C@H](C)CC[C@]5(C(=O)O)CC[C@@]4(C)[C@]3(C)CC[C@H]2C(C)(C)C1=O,5.64 µM,61.7%,93.1%,69.7%,20.7%,9.96%,41.7%,28.8%,,
C=CCNc1nc2c(s1)C[C@]1(C)[C@H]3CC=C4[C@@H]5[C@@H](C)[C@H](C)CC[C@]5(C(=O)O)CC[C@@]4(C)[C@]3(C)CC[C@H]1C2(C)C,> 40 µM,20.3%,49.8%,34.7%,0.33%,,13.4%,4.73%,inactive,
C[C@H]1[C@H](C)CC[C@]2(C(=O)N3CCNCC3)CC[C@]3(C)C(=CC[C@@H]4[C@@]5(C)CCC(=O)C(C)(C)[C@@H]5CC[C@]43C)[C@H]12,2.64 µM,92.7%,94.8%,92.5%,22.5%,10.6%,82.2%,43.7%,,
C[C@H]1[C@H](C)CC[C@]2(C(=O)N3CCNCC3)CC[C@]3(C)C(=CC[C@@H]4[C@@]5(C)Cc6cn[nH]c6C(C)(C)[C@@H]5CC[C@]43C)[C@H]12.Cl,,,,,,,,,,solubility [33]: > 150 µg/mL

# The next lines start with results.
IC50 [10],SMILES,inhibition of growth at 10 µM [9],inhibition of growth at 40 µM [11],inhibition of growth at 20 µM [12],inhibition of growth at 1.25 µM [13],inhibition of growth at 0.63 µM [14],inhibition of growth at 5 µM [15],inhibition of growth at 2.5 µM [16],growth inhibition (GI) [14],other results
7.04 µM,C[C@H]1[C@H](C)CC[C@]2(C(=O)N(CCO)CCO)CC[C@]3(C)C(=CC[C@@H]4[C@@]5(C)CCC(=O)C(C)(C)[C@@H]5CC[C@]43C)[C@H]12,53.7%,92.7%,86.5%,8.43%,9.32%,26.7%,12.4%,,
6.26 µM,C[C@H]1[C@H](C)CC[C@]2(C(=O)O)CC[C@]3(C)C(=CC[C@@H]4[C@@]5(C)Cc6c[nH]nc6C(C)(C)[C@@H]5CC[C@]43C)[C@H]12,79.5%,94.7%,93.2%,7.54%,5.36%,16.3%,8.55%,,Activity [25]: 19.5%; inhibition [26]: Active; Activity [6]: Dose-dependent effect; Activity [27]: 0.231%; Activity [28]: 76.3%; inhibition [29]: Active; Activity [7]: Dose-dependent effect; Activity [30]: Active; Activity [31]: Active; Activity [32]: 3.98%
5.44 µM,C[C@H]1[C@H](C)CC[C@]2(C(=O)O)CC[C@]3(C)C(=CC[C@@H]4[C@@]5(C)C/C(=C/O)C(=O)C(C)(C)[C@@H]5CC[C@]43C)[C@H]12,67%,89.8%,72.4%,18.5%,9.03%,50.3%,33.9%,,
5.21 µM,C[C@H]1[C@H](C)CC[C@]2(C(=O)N(CCO)CCO)CC[C@]3(C)C(=CC[C@@H]4[C@@]5(C)Cc6cn[nH]c6C(C)(C)[C@@H]5CC[C@]43C)[C@H]12,86.8%,93.6%,94%,2.47%,3.54%,64.8%,19.3%,,
